# Assay results taken from ChEMBL document CHEMBL1125317, “3-Hydroxy-3-methylglutaryl-coenzyme A reductase inhibitors. 9. The synthesis and biological evaluation of novel simvastatin analogs” (J Med Chem, 1992).
# Tests used:
# Canis familiaris = test: Compound tested […] for % change of plasma cholesterol in cholestyramine-primed dogs after oral administration at 4 mg/kg; type: functional, Canis lupus familiaris
# Rattus norvegicus = test: […] acute inhibition of [14C]cholesterol synthesis in the rat post peroral administration of the test compound at 0.45 mg/kg; type: functional; conditions: route oral
# Procedure, shortened: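 Rats given a single oral dose of 0.45 mg/kg; [14C]acetate incorporation into cholesterol measured 1 h after dosing as index of acute cholesterol synthesis inhibition.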
# [1] = biological target: T1, 3-hydroxy-3-methylglutaryl-coenzyme A reductase (Homo sapiens, UniProt P04035); test: The compound was tested in vitro for inhibitory activity against HMG-CoA reductase
# T1 sequence (P04035 whole entry): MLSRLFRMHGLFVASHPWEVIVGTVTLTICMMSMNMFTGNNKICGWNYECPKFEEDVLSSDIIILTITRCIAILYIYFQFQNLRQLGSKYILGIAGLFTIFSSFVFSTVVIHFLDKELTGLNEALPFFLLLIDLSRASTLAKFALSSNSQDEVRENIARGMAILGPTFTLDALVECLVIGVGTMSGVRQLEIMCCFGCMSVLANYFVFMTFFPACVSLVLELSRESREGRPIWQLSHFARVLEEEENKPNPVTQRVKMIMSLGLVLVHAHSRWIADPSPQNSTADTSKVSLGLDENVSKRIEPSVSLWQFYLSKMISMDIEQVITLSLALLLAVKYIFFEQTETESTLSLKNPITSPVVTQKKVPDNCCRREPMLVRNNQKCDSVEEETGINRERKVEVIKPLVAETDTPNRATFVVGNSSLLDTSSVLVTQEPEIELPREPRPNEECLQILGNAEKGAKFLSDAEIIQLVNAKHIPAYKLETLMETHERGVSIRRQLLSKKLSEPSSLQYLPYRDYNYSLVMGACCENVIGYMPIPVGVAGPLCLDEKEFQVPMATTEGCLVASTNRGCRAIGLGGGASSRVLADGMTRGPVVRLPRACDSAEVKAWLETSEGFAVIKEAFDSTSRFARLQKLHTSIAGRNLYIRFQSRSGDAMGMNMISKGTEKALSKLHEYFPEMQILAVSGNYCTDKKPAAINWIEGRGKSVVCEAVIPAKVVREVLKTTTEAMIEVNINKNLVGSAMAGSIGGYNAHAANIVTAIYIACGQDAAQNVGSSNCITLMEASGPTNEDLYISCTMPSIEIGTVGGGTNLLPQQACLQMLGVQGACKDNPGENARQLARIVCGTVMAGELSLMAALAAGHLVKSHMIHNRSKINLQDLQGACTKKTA
compound,measurement,setting,value
CCC(C)(C)C(=O)O[C@@H]1C2C(=C[C@H](C)[C@H]1[C@@H](O)c1ccccc1)C=C[C@H](C)[C@@H]2CC[C@@H]1C[C@@H](O)CC(=O)O1 (some centres undefined),Change,Canis familiaris,-31%
same,Change,Rattus norvegicus,-25%
CCC(C)(C)C(=O)O[C@@H]1C2C(=C[C@H](C)[C@H]1[C@H](C)O)C=C[C@H](C)[C@@H]2CC[C@@H]1C[C@@H](O)CC(=O)O1 (some centres undefined),Change,Canis familiaris,-32%
same,Change,Rattus norvegicus,-28%
CC[C@H](C)C(=O)O[C@H]1CCC=C2C=C[C@H](C)[C@H](CC[C@@H]3C[C@@H](O)CC(=O)O3)[C@H]21 [MEVASTATIN],IC50,[1],28.4 nM
CCC(C)(C)C(=O)O[C@@H]1C2C(=C[C@H](C)[C@@H]1O)C=C[C@H](C)[C@@H]2CC[C@@H]1C[C@@H](O)CC(=O)O1 (some centres undefined),Change,Canis familiaris,-36%
same,Change,Rattus norvegicus,-45%
CCC(C)(C)C(=O)O[C@H]1C[C@@H](C)C=C2C=C[C@H](C)[C@H](CC[C@@H]3C[C@@H](O)CC(=O)O3)C21 (some centres undefined),Change,Canis familiaris,-60%
same,Change,Rattus norvegicus,-65%
CCC(C)(C)C(=O)O[C@@H]1C2C(=C[C@H](C)[C@H]1CO)C=C[C@H](C)[C@@H]2CC[C@@H]1C[C@@H](O)CC(=O)O1 (some centres undefined),Change,Canis familiaris,0%
same,Change,Rattus norvegicus,-69%
same,IC50,[1],10.8 nM
CC[C@H](C)C(=O)O[C@H]1C[C@@H](C)C=C2C=C[C@H](C)[C@H](CC[C@@H]3C[C@@H](O)CC(=O)O3)C21 (some centres undefined),Change,Canis familiaris,-42%
same,Change,Rattus norvegicus,-55%
